Legend:
[1] = species: Homo sapiens; experiment: Selectivity ratio of IC50 for 20S immunoproteasome beta 2 (unknown origin) to IC50 for 20S constitutive proteasome beta 2 trypsin-like activity (unknown origin)
[2] = target: T1, Proteasome subunit beta type-10 (Homo sapiens, UniProt P40306); experiment: Inhibition of 20S immunoproteasome beta 2 (unknown origin) by cell based ABPP assay
T1 sequence (P40306 whole entry): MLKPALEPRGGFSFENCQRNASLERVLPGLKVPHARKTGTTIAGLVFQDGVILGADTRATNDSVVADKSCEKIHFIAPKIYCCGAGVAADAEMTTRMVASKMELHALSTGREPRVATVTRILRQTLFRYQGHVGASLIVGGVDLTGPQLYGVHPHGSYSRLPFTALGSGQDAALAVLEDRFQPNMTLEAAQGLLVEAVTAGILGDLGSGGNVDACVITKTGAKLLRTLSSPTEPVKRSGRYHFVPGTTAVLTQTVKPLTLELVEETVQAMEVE
Method in brief: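 Living RPMI-8226 cells, (5–8) ×10^5 cells/mL, exposed to inhibitor 1 h at 37 °C, washed, lysed in digitonin buffer 1 h on ice; residual activity labelled with cocktail ABPs, SDS-PAGE in-gel fluorescence, bands divided by mock, Coomassie staining to correct loading. IC50 from mean of three independent experiments.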

[3] = target: T2, Proteasome subunit beta type-6 (Homo sapiens, UniProt P28072); experiment: Inhibition of 20S constitutive proteasome beta 1 caspase-like activity in human Raji cell lysates after 1 hr by competitive ABPP assay; type: subcellular, Lysate
T2 sequence (P28072 whole entry): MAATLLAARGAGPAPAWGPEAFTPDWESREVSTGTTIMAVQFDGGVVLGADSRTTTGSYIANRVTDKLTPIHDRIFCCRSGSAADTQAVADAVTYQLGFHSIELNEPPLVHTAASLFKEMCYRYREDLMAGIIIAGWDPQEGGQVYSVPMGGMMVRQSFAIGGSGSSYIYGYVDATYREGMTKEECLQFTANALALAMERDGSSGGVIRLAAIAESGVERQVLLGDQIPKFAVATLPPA
Method in brief: (§1)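 Raji cells were sonicated in 3 volumes of Tris pH 7.5 lysis buffer containing DTT, MgCl₂, sucrose, 2 mM ATP and 0.05% digitonin. Lysate (5 μg protein, in buffer with 2 mM ATP and glycerol) was preincubated with inhibitor for 1 h at 37 °C, then with a cocktail of three fluorescent ABPs for 1 h. In-gel fluorescence densitometry was normalized to mock. IC50 came from the mean of three experiments.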

[4] = target: T3, Proteasome subunit beta type-9 (Homo sapiens, UniProt P28065); experiment: Inhibition of 20S immunoproteasome beta 1 in human Raji cell lysates after 1 hr by competitive ABPP assay; type: subcellular, Lysate
T3 sequence (P28065 whole entry): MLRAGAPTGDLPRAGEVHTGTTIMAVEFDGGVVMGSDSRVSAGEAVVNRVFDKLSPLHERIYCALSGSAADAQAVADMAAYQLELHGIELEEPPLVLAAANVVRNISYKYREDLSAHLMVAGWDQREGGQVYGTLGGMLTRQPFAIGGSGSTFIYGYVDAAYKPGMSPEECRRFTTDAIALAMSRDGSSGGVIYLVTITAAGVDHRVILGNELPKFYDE
Method in brief: as §1, with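 “h. […]” for “h.”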

[5] = target: T4, Proteasome Macropain subunit MB1 (Homo sapiens, UniProt P28074); experiment: Inhibition of 20S constitutive proteasome beta 5 chymotrypsin-like activity in human Raji cell lysates after 1 hr by competitive ABPP assay; type: subcellular, Lysate
T4 sequence (P28074 whole entry): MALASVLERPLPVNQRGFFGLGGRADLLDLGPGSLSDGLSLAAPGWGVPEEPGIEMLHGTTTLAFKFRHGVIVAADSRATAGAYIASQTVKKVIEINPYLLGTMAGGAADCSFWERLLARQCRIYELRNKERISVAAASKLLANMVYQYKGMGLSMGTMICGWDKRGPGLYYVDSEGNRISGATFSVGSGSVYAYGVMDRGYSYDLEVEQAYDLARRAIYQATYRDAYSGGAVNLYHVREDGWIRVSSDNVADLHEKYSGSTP

[6] = target: T5, Proteasome subunit beta type-8 (Homo sapiens, UniProt P28062); experiment: Inhibition of 20S immunoproteasome beta 5 in human Raji cell lysates after 1 hr by competitive ABPP assay; type: subcellular, Lysate
T5 sequence (P28062 whole entry): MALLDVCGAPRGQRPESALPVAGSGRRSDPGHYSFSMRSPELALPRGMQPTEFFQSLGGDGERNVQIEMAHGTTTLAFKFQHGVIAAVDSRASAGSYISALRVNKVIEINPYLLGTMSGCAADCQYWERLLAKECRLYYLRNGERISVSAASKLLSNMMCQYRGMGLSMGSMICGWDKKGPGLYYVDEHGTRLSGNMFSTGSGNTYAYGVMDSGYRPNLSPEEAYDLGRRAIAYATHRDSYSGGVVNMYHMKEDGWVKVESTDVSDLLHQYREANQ

Structure (SMILES)	Ratio IC50 [1]	IC50 [2]	other results
Cc1ncc(C(=O)N[C@@H](CC2CCCCC2)C(=O)N[C@@H](CC2CCCCC2)C(=O)N[C@H](/C=C/S(C)(=O)=O)Cc2ccc(CN)cc2)s1	11	420 nM	–
COc1ccc(C[C@H](NC(=O)[C@H](C)NC(=O)CN2CCOCC2)C(=O)N[C@@H](CC2CCCC3CCCCC32)C(=O)[C@@]2(C)CO2)cc1 (some centres undefined)	–	–	IC50 [3]: > 100 µM; IC50 [4]: > 100 µM; IC50 [5]: > 100 µM; IC50 [6]: > 100 µM
CC(C)[C@H](NC(=O)[C@H](Cc1ccc(CN)cc1)NC(=O)[C@H](Cc1ccccc1)N=[N+]=[N-])C(=O)N[C@@H](CC1CCC(C2CCCCC2)CC1)C(=O)[C@@]1(C)CO1 (some centres undefined)	1.6	–	–
Cc1ncc(C(=O)N[C@@H](CC2CCC(C)CC2)C(=O)N[C@@H](CC(C)C)C(=O)N[C@H](/C=C/S(C)(=O)=O)Cc2ccc(CN)cc2)s1 (some centres undefined)	0.8	325 nM	–
Cc1ncc(C(=O)N[C@@H](CC(C)C)C(=O)N[C@@H](CC2CCC3CCCCC3C2)C(=O)N[C@H](/C=C/S(C)(=O)=O)Cc2ccc(CN)cc2)s1 (some centres undefined)	10	170 nM	–
CC(C)C[C@H](NC(=O)[C@H](Cc1ccccc1)N=[N+]=[N-])C(=O)N[C@@H](CC(F)(F)F)C(=O)N[C@H](/C=C/S(C)(=O)=O)Cc1ccc(CN)cc1	6	130 nM	–
CC(C)[C@H](NC(=O)[C@H](Cc1ccc(CN)cc1)NC(=O)[C@H](Cc1ccccc1)N=[N+]=[N-])C(=O)N[C@@H](CC1CCC2CCCCC2C1)C(=O)[C@@]1(C)CO1 (some centres undefined)	1	–	–
Cc1ncc(C(=O)N[C@H](C(=O)N[C@@H](CC(C)C)C(=O)N[C@H](/C=C/S(C)(=O)=O)Cc2ccc(CN)cc2)C2CCCCC2)s1	1	61 nM	–
COc1ccc(C[C@H](NC(=O)[C@H](C)NC(=O)CN2CCOCC2)C(=O)N[C@@H](C[C@H]2CCCC3CCCCC32)C(=O)[C@@]2(C)CO2)cc1 (some centres undefined)	–	–	IC50 [3]: > 100 µM; IC50 [4]: > 100 µM; IC50 [5]: > 100 µM; IC50 [6]: > 100 µM
Cc1ncc(C(=O)N[C@@H](CC(C)C)C(=O)N[C@@H](CC(C)C)C(=O)N[C@H](/C=C/S(C)(=O)=O)Cc2ccc(CN)cc2)s1	10	700 nM	–
Cc1ncc(C(=O)N[C@@H](CC(C)C)C(=O)N[C@@H](CCC2CCCCC2)C(=O)N[C@H](/C=C/S(C)(=O)=O)Cc2ccc(CN)cc2)s1	25	280 nM	–
CC(C)[C@H](NC(=O)[C@H](Cc1ccc(CN)cc1)NC(=O)[C@H](Cc1ccccc1)N=[N+]=[N-])C(=O)N[C@@H](CC1CC2CCC1C2)C(=O)[C@@]1(C)CO1 (some centres undefined)	2.7	–	–
CC(C)C[C@H](NC(=O)[C@H](CC(C)C)NC(=O)[C@H](Cc1ccccc1)NC(=O)CN=[N+]=[N-])C(=O)N[C@H](/C=C/S(C)(=O)=O)Cc1ccc(CN)cc1	0.6	22 nM	–
Cc1ncc(C(=O)N[C@@H](CC(C)C)C(=O)N[C@@H](CC2CCCC3CCCCC32)C(=O)N[C@H](/C=C/S(C)(=O)=O)Cc2ccc(CN)cc2)s1 (some centres undefined)	4	175 nM	–
CC(C)[C@H](NC(=O)[C@H](Cc1ccc(CN)cc1)NC(=O)[C@H](Cc1ccccc1)N=[N+]=[N-])C(=O)N[C@H](C(=O)[C@@]1(C)CO1)C1CCCCC1	1	–	–
Cc1ncc(C(=O)N[C@@H](CC2CCC3CCCCC3C2)C(=O)N[C@@H](CC(C)C)C(=O)N[C@H](/C=C/S(C)(=O)=O)Cc2ccc(CN)cc2)s1 (some centres undefined)	8	4100 nM	–
COC[C@H](NC(=O)[C@H](CC(C)C)NC(=O)[C@H](Cc1ccccc1)N=[N+]=[N-])C(=O)N[C@H](/C=C/S(C)(=O)=O)Cc1ccc(CN)cc1	25	200 nM	–
